From ChEMBL document CHEMBL4433210, “Synthesis and Evaluation of Bifunctional Aminothiazoles as Antiretrovirals Targeting the HIV-1 Nucleocapsid Protein” (ACS Med Chem Lett, 2019)
Calls of active or inactive are those of the source.

Legend:
[1] = test system: Human immunodeficiency virus 1; assay: Selectivity ratio of IC50 for HIV1 12229 harboring non-nucleoside reverse transcriptase L100I/K103N/H221Y mutant infected in human MT2 cells to IC50 for HIV1 NL4-3 infected in human MT2 cells; format: functional
Summary of the method: (§1)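 Fold change is the IC50 against the resistant strain divided by the IC50 against the wild-type NL4–3 reference. Both IC50 values come from the BiCycle assay (MT-2 infection, then TZM-bl readout of progeny virus).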

[2] = test system: Human immunodeficiency virus 1; assay: (§2) Antiviral activity against HIV1 11808 harboring protease L10F/K20T/V32I/L33F/I54V/G73S/I84V/L89V/L90M mutant infected in human TZM-bl cells infected with supernatants from virus-infected human MT2 cells treated with compound for 72 hrs assessed as reduction in viral replication after 48 hrs by bright Glo-luciferase reporter gene assay; format: functional, organism-based; details: Human immunodeficiency virus 1, 11808
Summary of the method: (§3)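 BiCycle assay: MT-2 cells infected with a drug-resistant HIV-1 strain in the presence of compound dilutions. Virus produced in this first round is then measured by infecting TZM-bl cells. The readout is IC50.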

[3] = test system: Human immunodeficiency virus 1; assay: Selectivity ratio of IC50 for HIV1 11845 harboring integrase 140S/148H double mutant mutant infected in human MT2 cells to IC50 for HIV1 NL4-3 infected in human MT2 cells; format: functional; summary of the method: as §1
[4] = test system: Human immunodeficiency virus 1; assay: Selectivity ratio of IC50 for HIV1 7400 harboring nucleoside reverse transcriptase M41L/D67N/M184V/L210W/T215Y mutant infected in human MT2 cells to IC50 for HIV1 NL4-3 infected in human MT2 cells; format: functional; summary of the method: as §1
[5] = Inhibition of synthesized Nucleocapsid protein (11 to 55 residues) assessed as reduction in NC-induced cTAR DNA destabilization pre-treated with cTAR and Nucleocapsid (11-55) for 15 mins followed by compound addition at 10 uM by spectroflurometry relative to control
Summary of the method: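 NC chaperone inhibition assay: fluorescence monitoring of NC-induced destabilization of cTAR DNA labelled with Alexa488 at the 5′ end and Dabcyl quencher at the 3′ end. Compound is tested at 10 μM.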

[6] = test system: Human immunodeficiency virus 1; assay: Antiviral activity against wild-type HIV1 NL4-3 infected in human TZM-bl cells treated with compound assessed as reduction in viral replication after 48 hrs by bright Glo-luciferase reporter gene assay based monocycle assay; details: Human immunodeficiency virus 1, NL4-3
[7] = test system: Human immunodeficiency virus 1; assay: Antiviral activity against wild-type HIV1 NL4-3 infected infected in human MT2 cells assessed as reduction in HIV1 intracellular genomic RNA level at 5 uM and measured after 30 hrs post infection by TaqMan probe based RT-PCR analysis; format: functional, organism-based
Summary of the method: (§4)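 MT-2 cells were infected with NL4-3 at MOI 0.1 and incubated with test or reference agents at 20, 5 or 1 μM. Real-time PCR measured integrated HIV-1 DNA and intracellular and extracellular genomic HIV-1 RNA at 30 h post-infection. Levels are expressed as a percentage of the no-drug control culture.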

[8] = test system: Human immunodeficiency virus 1; assay: Selectivity ratio of IC50 for HIV1 7401 harboring nucleoside reverse transcriptase M41L/E44D/D67N/T69D/M184V/L210W/T215Y mutant infected in human MT2 cells to IC50 for HIV1 NL4-3 infected in human MT2 cells; format: functional; summary of the method: as §1
[9] = test system: Human immunodeficiency virus 1; assay: Antiviral activity against wild type HIV1 NL4-3 infected in human TZM-bl cells assessed as reduction in viral replication after 48 hrs by bright Glo-luciferase reporter gene assay based BiCycle assay; format: functional, organism-based; details: Human immunodeficiency virus 1, NL4-3, TZM-bl
Summary of the method: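 BiCycle format: MT-2 cells infected with wild-type NL4-3 in the presence of compound dilutions. Virus produced in this first round was then quantified by infecting TZM-bl cells. IC50 was derived from the dose-response data.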

[10] = test system: Human immunodeficiency virus 1; assay: Antiviral activity against wild-type HIV1 NL4-3 infected infected in human MT2 cells assessed as reduction in extracellular RNA at 5 uM and measured after 30 hrs post infection by Alu-LTR PCR protocol based method; format: functional, organism-based; summary of the method: as §4
[11] = test system: Human immunodeficiency virus 1; assay: Selectivity ratio of IC50 for HIV1 12231 harboring non-nucleoside reverse transcriptase 103N/179F/181C mutant infected in human MT2 cells to IC50 for HIV1 NL4-3 infected in human MT2 cells; format: functional; summary of the method: as §1
[12] = Selectivity index, ratio of TD50 for cytotoxicity aginst human PBMC cells to IC50 for antiviral activity against wild type HIV1 NL4-3 infected in human TZM-bl cells assessed as reduction in viral replication after 48 hrs by bright Glo-luciferase reporter gene assay based BiCycle assay; format: toxicity, cell-based; details: read-out: Selectivity Index
Summary of the method: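 SI calculated as TD50 from the PBMC MTS assay divided by IC50 from the BiCycle antiviral assay (MT-2 infection followed by TZM-bl read-out).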

[13] = test system: Human immunodeficiency virus 1; assay: as §2, with “12465” for “11808”, “M46I/I54V/Q58E/T74P/V82L/L90M” for “L10F/K20T/V32I/L33F/I54V/G73S/I84V/L89V/L90M”; format: functional, organism-based; details: Human immunodeficiency virus 1, 12465; summary of the method: as §3
[14] = test system: Human immunodeficiency virus 1; assay: Selectivity ratio of IC50 for HIV1 11808 harboring protease L10F/K20T/V32I/L33F/I54V/G73S/I84V/L89V/L90M mutant infected in human MT2 cells to IC50 for HIV1 NL4-3 infected in human MT2 cells; format: functional; summary of the method: as §1
[15] = test system: Human immunodeficiency virus 1; assay: as §2, with “7401” for “11808”, “nucleoside reverse transcriptase M41L/E44D/D67N/T69D/M184V/L210W/T215Y” for “protease L10F/K20T/V32I/L33F/I54V/G73S/I84V/L89V/L90M”; format: functional, organism-based; details: Human immunodeficiency virus 1, 7401; summary of the method: as §3
[16] = test system: Human immunodeficiency virus 1; assay: as §2, with “11845” for “11808”, “integrase 140S/148H double” for “protease L10F/K20T/V32I/L33F/I54V/G73S/I84V/L89V/L90M”; format: functional, organism-based; details: Human immunodeficiency virus 1, 11845; summary of the method: as §3
[17] = test system: Human immunodeficiency virus 1; assay: as §2, with “7400” for “11808”, “nucleoside reverse transcriptase M41L/D67N/M184V/L210W/T215Y” for “protease L10F/K20T/V32I/L33F/I54V/G73S/I84V/L89V/L90M”; format: functional, organism-based; details: Human immunodeficiency virus 1, 7400; summary of the method: as §3
[18] = test system: Human immunodeficiency virus 1; assay: as §2, with “12231” for “11808”, “non-nucleoside reverse transcriptase 103N/179F/181C” for “protease L10F/K20T/V32I/L33F/I54V/G73S/I84V/L89V/L90M”; format: functional, organism-based; details: Human immunodeficiency virus 1, 12231; summary of the method: as §3
[19] = test system: Human immunodeficiency virus 1; assay: Antiviral activity against wild-type HIV1 NL4-3 infected infected in human MT2 cells assessed as reduction in HIV1 integrated DNA at 5 uM and measured after 30 hrs post infection by Alu-LTR PCR protocol based method; format: functional, organism-based; summary of the method: as §4
[20] = test system: Human immunodeficiency virus 1; assay: Selectivity ratio of IC50 for HIV1 12465 harboring protease M46I/I54V/Q58E/T74P/V82L/L90M mutant infected in human MT2 cells to IC50 for HIV1 NL4-3 infected in human MT2 cells; format: functional; summary of the method: as §1
[21] = Cytotoxicity against human PBMC cells assessed as reduction in cell viability after 7 days by MTS assay; format: cell-based; details: read-out: TD50
Summary of the method: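 Cytotoxicity in peripheral blood mononuclear cells by MTS assay, giving TD50. Only compounds that met the BiCycle IC50 ≤ 5 μM criterion and were positive in the NC inhibition assay were tested.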

[22] = test system: Human immunodeficiency virus 1; assay: as §2, with “12229” for “11808”, “non-nucleoside reverse transcriptase L100I/K103N/H221Y” for “protease L10F/K20T/V32I/L33F/I54V/G73S/I84V/L89V/L90M”; format: functional, organism-based; details: Human immunodeficiency virus 1, 12229; summary of the method: as §3
[23] = test system: Human immunodeficiency virus 1; assay: Antiviral activity against wild-type HIV1 NL4-3 infected infected in human MT2 cells assessed as reduction in HIV1 extracellular genomic RNA level at 5 uM and measured after 30 hrs post infection by TaqMan probe based RT-PCR analysis; format: functional, organism-based; summary of the method: as §4
[24] = test system: Human immunodeficiency virus 1; assay: Antiviral activity against wild-type HIV1 NL4-3 infected infected in human MT2 cells assessed as reduction in intracellular RNA at 20 uM and measured after 30 hrs post infection by Alu-LTR PCR protocol based method; format: functional, organism-based; summary of the method: as §4
[25] = test system: Human immunodeficiency virus 1; assay: Antiviral activity against wild-type HIV1 NL4-3 infected infected in human MT2 cells assessed as reduction in HIV1 extracellular genomic RNA level at 20 uM and measured after 30 hrs post infection by TaqMan probe based RT-PCR analysis; format: functional, organism-based; summary of the method: as §4
[26] = test system: Human immunodeficiency virus 1; assay: Antiviral activity against wild-type HIV1 NL4-3 infected infected in human MT2 cells assessed as reduction in HIV1 intracellular genomic RNA level at 20 uM and measured after 30 hrs post infection by TaqMan probe based RT-PCR analysis; format: functional, organism-based; summary of the method: as §4
[27] = test system: Human immunodeficiency virus 1; assay: Antiviral activity against wild-type HIV1 NL4-3 infected infected in human MT2 cells assessed as reduction in HIV1 integrated DNA at 20 uM and measured after 30 hrs post infection by Alu-LTR PCR protocol based method; format: functional, organism-based; summary of the method: as §4
[28] = test system: Human immunodeficiency virus 1; assay: Antiviral activity against wild-type HIV1 NL4-3 infected infected in human MT2 cells assessed as reduction in extracellular RNA at 20 uM and measured after 30 hrs post infection by Alu-LTR PCR protocol based method; format: functional, organism-based; summary of the method: as §4
[29] = test system: Human immunodeficiency virus 1; assay: Antiviral activity against wild-type HIV1 NL4-3 infected infected in human MT2 cells assessed as reduction in intracellular RNA at 1 uM and measured after 30 hrs post infection by Alu-LTR PCR protocol based method; format: functional, organism-based; summary of the method: as §4
[30] = test system: Human immunodeficiency virus 1; assay: Antiviral activity against wild-type HIV1 NL4-3 infected infected in human MT2 cells assessed as reduction in extracellular RNA at 1 uM and measured after 30 hrs post infection by Alu-LTR PCR protocol based method; format: functional, organism-based; summary of the method: as §4
[31] = test system: Human immunodeficiency virus 1; assay: Antiviral activity against wild-type HIV1 NL4-3 infected in human TZM-bl cells infected with supernatants from virus-infected human HeLa P4.R5MAGI cells treated with compound for 72 hrs assessed as reduction in viral replication after 48 hrs by bright Glo-luciferase reporter gene assay; format: functional, organism-based; details: Human immunodeficiency virus 1, NL4-3

SMILES	Ratio IC50 [1]	IC50 [2]	Ratio IC50 [3]	Ratio IC50 [4]	inhibition [5]	IC50 [6]	Ratio IC50 [8]	IC50 [9]	Ratio IC50 [11]	selectivity ratio at 48 h [12]	IC50 [13]	Ratio IC50 [14]	IC50 [15]	IC50 [16]	IC50 [17]	IC50 [18]	Ratio IC50 [20]	CC50 at 168 h [21]	IC50 [22]	further results
Nc1nc(CCOC(=O)c2ccc(COc3ccccc3-c3csc(N)n3)cc2)cs1.O=C(O)C(F)(F)F.O=C(O)C(F)(F)F	1	1100 nM	2.3	0.4	18%	1200 nM	1.5	300 nM	2.2	53	400 nM	3.6	500 nM	700 nM	100 nM	700 nM	1.2	16000 nM	300 nM	Activity [7]: Active; Activity [10]: Active; Activity [19]: inactive; Activity [23]: Active
Nc1nc(-c2ccc(OCc3cccc(C(=O)NCCNC(=O)c4ccc(COc5ccc(Cl)cc5-c5csc(N)n5)cc4)c3)cc2)cs1.O=C(O)C(F)(F)F.O=C(O)C(F)(F)F	1.2	600 nM	2.7	0.9	20%	> 50000 nM	1.8	800 nM	7.5	> 63	1600 nM	0.7	1400 nM	2200 nM	700 nM	6000 nM	2	> 50000 nM	1000 nM	Activity [24]: inactive; Activity [25]: inactive; Activity [26]: inactive; Activity [27]: inactive; Activity [28]: Active
CC(C)CN(C[C@@H](O)[C@H](Cc1ccccc1)NC(=O)O[C@H]1CO[C@H]2OCC[C@H]21)S(=O)(=O)c1ccc(N)cc1																				Activity [29]: inactive; Activity [30]: Active
Nc1nc(-c2ccccc2OCc2ccc(C(=O)O)cc2)cs1					6%															IC50 [31]: 95000 nM
